Laboratory results published in ChEMBL document CHEMBL1144360, “Phenazine 5,10-dioxide derivatives as hypoxic selective cytotoxins” (2005).
Where “and” joins values, the source holds several entries; their conditions need not be identical. Identical values can stand only once.

Assays:
Assay type in all cases: functional, Cricetulus griseus
Cricetinae gen. sp. [1] = test: In vitro survival fraction of V79 cells after 2 hours upon treatment with compound in air at 20 uM; set-up: unit: %
Outline: (§1)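 Clonogenic assay on V79 suspension cultures gassed with air (aerobic) or nitrogen (hypoxia), exposed to compound for 2 h. Colony survival expressed as survival fraction relative to untreated control under the same gas condition. Assays run in duplicate with at least three repetitions; reported value is the mean of two separate experiments.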

Cricetinae gen. sp. [2] = test: In vitro survival fraction of V79 cells after 2 hours upon treatment with compound under hypoxia at 20 uM; set-up: unit: %; outline: as §1
Cricetinae gen. sp. [3] = test: In vitro survival fraction of V79 cells after 2 hours upon treatment with compound in air at 10 uM; set-up: unit: %; outline: as §1
Cricetinae gen. sp. [4] = test: In vitro survival fraction of V79 cells after 2 hours upon treatment with compound under hypoxia at 10 uM; set-up: unit: %; outline: as §1
Cricetinae gen. sp. [5] = test: In vitro survival fraction of V79 cells after 2 hours upon treatment with compound in air at 5 uM; outline: as §1
Cricetinae gen. sp. [6] = test: In vitro survival fraction of V79 cells after 2 hours upon treatment with compound under hypoxia at 5 uM; outline: as §1

Structure (SMILES) | SF (Cricetinae gen. sp. [1]) | SF (Cricetinae gen. sp. [2]) | SF (Cricetinae gen. sp. [3]) | SF (Cricetinae gen. sp. [4]) | SF (Cricetinae gen. sp. [5]) | SF (Cricetinae gen. sp. [6])
Cc1ccc2nc3cc(N)ccc3[n+]([O-])c2c1 | 100 and 98 | 100 | – | – | – | –
Nc1ccc2nc3cc(Cl)ccc3nc2c1 | 0 | 100 | – | – | – | –
Nc1ccc2nc3cc(Br)ccc3nc2c1 | 0 | 0 | – | – | – | –
Nc1ccc2c(c1)[n+]([O-])c1ccc(Br)cc1[n+]2[O-] | 12 | 0 | 64 | 3 | – | –
[O-][n+]1c2ccc(Br)cc2[n+]([O-])c2ccc(O)cc21 | 80 | 0 | – | – | – | –
Nc1ccc2c(c1)[n+]([O-])c1ccccc1[n+]2[O-] | 2 | 0 | 64 | 19 | – | –
[O-][n+]1c2ccc(Cl)cc2[n+]([O-])c2ccc(O)cc21 | 100 | 100 | – | – | – | –
COc1ccc2c(c1)[n+]([O-])c1ccc(N)cc1[n+]2[O-] | 87 | 23 | – | – | – | –
Nc1ccc2c(c1)[n+]([O-])c1ccc(Cl)cc1[n+]2[O-] | 0 | 0 | 26 | 3 | – | –
Nc1ccc2nc3cc(C4OCCO4)ccc3nc2c1 | 100 | 100 | – | – | – | –
Cc1ccc2nc3cc(O)ccc3nc2c1 | 100 | 100 | – | – | – | –
[O-][n+]1c2ccccc2[n+]([O-])c2cc(O)ccc21 | 100 | 73 | – | – | – | –
Cc1ccc2c(c1)[n+]([O-])c1ccc(N)cc1[n+]2[O-] | 61 | 11 | – | – | – | –
[O-][n+]1c2ccc(C3OCCO3)cc2[n+]([O-])c2ccc(O)cc21 | 100 | 100 | – | – | 100 | 5
COc1ccc2c(c1)[n+]([O-])c1ccc(O)cc1[n+]2[O-] | 100 | 87 | – | – | – | –
Cc1ccc2c(c1)[n+]([O-])c1ccc(O)cc1[n+]2[O-] | 93 | 100 | – | – | – | –
Oc1ccc2nc3cc(Br)ccc3nc2c1 | 100 | 100 | – | – | – | –
O=Cc1ccc2nc3cc(O)ccc3nc2c1 | 98 | 100 | – | – | – | –
Nc1ccc2c(c1)[n+]([O-])c1ccc([N+](=O)[O-])cc1[n+]2[O-] | 1 | 2 | 58 | 65 | – | –
Cc1ccc2nc3cc(N)ccc3nc2c1 | 98 | 100 | – | – | – | –
Nc1ccc2c(c1)[n+]([O-])c1ccc(C3OCCO3)cc1[n+]2[O-] | 14 | 0 | 86 | 1 | 100 | 36
Oc1ccc2nc3cc(Cl)ccc3nc2c1 | 100 | 100 | – | – | – | –
